An excerpt weighted towards active compounds, which were near 3.1% of everything screened.
MBD2 DNA inh – inhibitors of MBD2 binding to methylated DNA, primary screen, biochemical, TR-FRET, DNA-binding domain, human. Methyl-CpG-binding domain protein 2 (Homo sapiens), Q9UBB5. MBD2 binding to methylated oligonucleotide. inhibition, % at 4.4 µM. 370,000 tested, 0.31% active. AID 686964, 2013; in the data active means inhibition above about 13%
RBBP9 inh – human RBBP9 inhibitors, primary screen, biochemical, fluorescence polarization, FP-Rh probe, HTS | inhibition, % at 7.94 µM | Serine hydrolase RBBP9 (Homo sapiens), O75884 | 220,000 tested, 0.2% active | recombinant RBBP9;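 active means inhibition above the campaign mean of all tested compounds plus 3 SD, cut at about 14% in these data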;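 further: plate controls were DMSO wells with RBBP9 for no effect and wells lacking RBBP9 protein for full effect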
Target sequence (O75884 whole entry, looked up): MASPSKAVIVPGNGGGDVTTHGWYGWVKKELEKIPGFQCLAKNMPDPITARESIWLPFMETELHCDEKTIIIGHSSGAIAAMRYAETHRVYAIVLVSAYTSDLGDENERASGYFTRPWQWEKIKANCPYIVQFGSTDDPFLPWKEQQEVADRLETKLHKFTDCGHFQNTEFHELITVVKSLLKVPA
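Controls: DMSO-treated enzyme wells and wells lacking RBBP9 | Material: RBBP9 protein | Technique: Fluorescence polarization | Replication: Single well per compound, no replicates | Buffer or medium: Tris-NaCl-Pluronic buffer, pH 8.0 | Timing: 30 min compound preincubation, 45 min probe labeling, 25 °C | Read-out basis: Percent inhibition from mP, scaled between DMSO and no-protein wells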
LEDGF integ inh – blockers of LEDGF/p75-dependent integrase strand transfer – biochemical, TR-FRET, high throughput, primary screen; HIV-1 integrase (with human LEDGF/p75); TR-FRET IN-LEDGF/p75 DNA integration, Eu/Cy5; inhibition, % at 3.7 µM; 370,000 tested, 0.64% active; AID 743269, 2014;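 active means inhibition above the screen-wide mean plus 3 SD, cut at about 13% in these data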;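 further: signal is the Cy5 over europium emission ratio at 671 and 618 nm; 0% = plate median of compound wells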
ABHD5 PLIN5 PPI – ABHD5-PLIN5 interaction inhibitors, primary screen, cell lysate, split luciferase complementation, luminescence; 360,000 tested, 0.78% active; Split G. princeps luciferase complementation, 4 h; inhibition, % at 4 µM; Perilipin-5 (Homo sapiens) + 1-acylglycerol-3-phosphate O-acyltransferase ABHD5 (Homo …; AID 602281, 2012;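 active means inhibition above the mean inhibition across every tested compound plus 3 SD, cut at about 22% in these data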;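 further: 0% = DMSO only wells and the 100% control is not disclosed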
PRMT1 inh – PRMT1 methyltransferase inhibitors, primary screen, biochemical, fluorescence polarization | AID 652257, 2013 | Protein arginine N-methyltransferase 1 (Homo sapiens), Q99873 | 370,000 tested, 1.3% active | inhibition, % at 2.79 µM | recombinant PRMT1, activity-based probe fluorescence polarization;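 active means inhibition above about 21% made by adding two undisclosed values, limit read from the data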
Target sequence (Q99873 whole entry, looked up): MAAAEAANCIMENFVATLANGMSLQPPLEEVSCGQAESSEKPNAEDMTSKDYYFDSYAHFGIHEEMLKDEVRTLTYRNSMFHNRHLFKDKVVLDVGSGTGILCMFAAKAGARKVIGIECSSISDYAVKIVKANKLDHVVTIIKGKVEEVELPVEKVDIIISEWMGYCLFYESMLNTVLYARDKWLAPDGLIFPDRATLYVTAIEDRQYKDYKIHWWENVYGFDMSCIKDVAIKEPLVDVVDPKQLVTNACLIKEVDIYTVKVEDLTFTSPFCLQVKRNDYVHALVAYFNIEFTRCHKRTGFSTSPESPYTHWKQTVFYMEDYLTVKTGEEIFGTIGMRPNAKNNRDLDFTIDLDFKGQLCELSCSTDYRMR
UHRF1 MBD2 ctr – UHRF1 methylated DNA binding inhibitors, primary screen, counter-screen for MBD2 inhibitor project, biochemical, TR-FRET, human UHRF1, single concentration; inhibition, % at 4.4 µM; E3 ubiquitin-protein ligase UHRF1 (Homo sapiens), Q96T88; 370,000 tested, 0.75% active; UHRF1 binding to methylated oligo; in the data active means inhibition above about 21%;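 further: UHRF1 SRA domain binding a hemimethylated CpG hairpin DNA probe; 0% = median of test compound wells and 100% = reference inhibitor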
IN multimer act – HIV-1 IN multimer formation enhancers, counter-screen for LEDGF/p75 integration inhibitor project, biochemical, TR-FRET. shares compounds with LEDGF integ inh. TR-FRET HIV-1 integrase multimerization. activation, % at 7.7 µM. 2,000 tested, 17% active; in the data active means activation above about 8.9%
TRFRET interf – TR-FRET optical interference artefacts, confirmation, artefact control for LEDGF/p75-dependent integration inhibitor project, biochemical, HIV-1 IN multimerization; shares compounds with LEDGF integ inh; TR-FRET optical interference counterscreen; inhibition, % at 7.7 µM; 2,000 tested, under 10 active; AID 1053135, 2014;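 active means inhibition above the mean over all tested compounds plus 3 SD, which no compound reached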;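 further: 0% = integrase with antibodies and DMSO and 100% = antibodies without integrase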
IN-LEDGF confirm – inhibitors of HIV-1 IN-LEDGF/p75 DNA integration, confirmation, biochemical, TR-FRET. shares compounds with LEDGF integ inh. TR-FRET LEDGF/p75-dependent HIV-1 integration. inhibition, % at 3.7 µM. AID 1053136, 2014. 2,000 tested, 36% active; in the data active means inhibition above about 14%
Numbers without * were called inactive; . = no result given.

SMILES	MBD2 DNA inh	RBBP9 inh	LEDGF integ inh	ABHD5 PLIN5 PPI	PRMT1 inh	UHRF1 MBD2 ctr	IN multimer act	TRFRET interf	IN-LEDGF confirm
CCOc1ccccc1OCC(=O)NNC(=O)Cn1cnc2c1c(=O)n(C)c(=O)n2C	-0.8	3.5	14.5*	-8.5	-6.2	-2.2	-1.0	4.8	2.8
COC(=O)c1cc2c(c3c4cc(C)ccc4n(S(=O)(=O)c4ccc(C)cc4)c13)C(=O)N(Cc1ccc(C(F)(F)F)cc1)C2	-7.1	.	3.1	.	-1.8	0.3	.	.	.
COC(=O)[C@]12C[C@H](CC(=O)NCc3cccs3)C(=O)N(Cc3ccco3)C1=C[C@H](COCc1ccccc1)O[C@@H]2C	1.5	.	-3.4	.	5.4	0.3	.	.	.
CCOC(=O)Nc1ccc2c(c1)N(C(=O)CCN1CCOCC1)c1ccccc1S2	-2.5	-6.5	-1.4	0.8	-2.8	1.4	.	.	.
O=C(NCc1cccs1)c1ccc2sc([C@@H]3O[C@H](CO)[C@H](O)[C@H](O)[C@H]3O)nc2c1	-3.4	.	33.0*	3.7	-2.4	0.8	-0.8	3.0	-10.3
CCOC(=O)C1(C(=O)OCC)N=C(c2ccccc2)C=C1c1ccccc1	-9.6	.	-1.1	.	0.6	-2.5	.	.	.
N#Cc1c(NC(=O)COC(=O)C2CC3C=CC2C3)oc(-c2ccccc2)c1-c1ccccc1 (stereo not drawn)	-0.2	-2.9	17.6*	-7.1	-0.1	7.4	-2.4	12.2	0.8
O=[N+]([O-])c1cc([N+](=O)[O-])c2nonc2c1Nc1ccc(O)cc1	-13.0	.	15.0*	-17.3	8.5	-2.6	5.6	-19.9	3.2
COc1cccc(NC(=O)CSc2nnc(-c3ccoc3C)n2-c2ccccc2)c1	-2.7	1.3	29.3*	.	-4.2	-2.9	1.6	-5.6	-12.9
C=CCCC[C@H]1OC(=O)[C@H](C)NC(=O)[C@H](C(C)C)NC(=O)[C@@H]2CCCN2C(=O)[C@H](Cc2ccccc2)OC(=O)[C@@H](C(C)C)N(C)C(=O)[C@H](C(C)C)NC(=O)C1(C)C	10.7	.	16.2*	.	4.2	18.2	0.2	-1.2	-8.0
N#Cc1cc2ccc(N3CCOCC3)cc2cc1C#N	-7.4	-5.5	31.4*	-4.9	1.5	-0.8	4.3	-15.4	4.1
COC(=O)c1cc2c(c3c4ccccc4n(S(=O)(=O)c4ccc(OC)cc4)c13)C(=O)N(Cc1ccc(N(C)C)cc1)C2	5.7	.	3.7	.	-0.9	-1.3	.	.	.
O=C(NCc1ccncc1)C1CCN(S(=O)(=O)c2cc(Cl)ccc2Cl)CC1	-0.8	.	20.5*	1.7	4.2	0.6	0.1	-0.5	-7.7
O=C(Nc1ccc(F)cc1)Nc1nc2ncccn2c1-c1ccc(F)cc1	-1.7	.	-4.8	.	0.2	-3.6	.	.	.
O=C1C2CC=CCC2C(=O)N1c1ccc(NCCc2cccc(F)c2)c([N+](=O)[O-])c1 (stereo not drawn)	3.0	-7.7	14.5*	-6.2	2.0	3.3	0.5	-2.5	-8.0
COc1ccc(-c2noc(C3CCCN(C(=O)N[C@@H]4C[C@H]4c4ccccc4)C3)n2)cc1 (stereo partly drawn)	4.6	.	2.0	.	-2.6	-1.4	.	.	.
CN(C)S(=O)(=O)c1ccc(NC(=O)CN2CCCCCC2)cc1	-0.1	.	-2.5	-4.6	-2.9	0.8	.	.	.
CC(Nc1cccc2ccccc12)C(=O)N/N=C/c1ccccn1 (stereo not drawn)	-3.9	7.6	23.4*	-8.6	24.6*	3.7	2.9	-14.7	-3.8
CCNC(=O)COC(=O)c1cc(-c2ccco2)nc2ccccc12	4.8	-3.2	13.5*	0.1	38.3*	8.3	7.3	-36.7	28.7*
O=C(Cc1c[nH]c2ccccc12)Nc1ccc(Nc2cccnc2)c(-c2ccc(Cl)c(Cl)c2)c1	-2.2	.	-1.2	.	1.9	-5.3	.	.	.
NC(c1csc(Nc2ccc(C(F)(F)F)cn2)n1)C1CCCCC1 (stereo not drawn)	-2.4	.	17.9*	-0.3	-0.5	-3.0	0.3	-1.1	-4.0
O=c1c2cc(N3CCOCC3)ccc2[nH]c(=S)n1Cc1cccc(Cl)c1	-0.7	-12.1	-1.9	7.7	-2.8	-2.0	.	.	.
CN(C(=O)COC(=O)c1cncc(Br)c1)C1CCCCC1	7.0	.	16.4*	4.4	1.4	3.1	-2.2	7.7	-3.1
O=C(c1ccccc1)N1CCN(S(=O)(=O)c2ccccc2)CC1	4.3	-11.8	44.2*	1.1	1.0	-2.4	0.5	-2.4	-4.2
CC(C)CNS(=O)(=O)CC1NCc2cc3c(cc21)OCO3 (stereo not drawn)	1.5	.	1.3	.	5.2	0.6	.	.	.
SMILES	MBD2 DNA inh	RBBP9 inh	LEDGF integ inh	ABHD5 PLIN5 PPI	PRMT1 inh	UHRF1 MBD2 ctr	IN multimer act	TRFRET interf	IN-LEDGF confirm
CCOC(=O)c1ccc(NC2OC(=O)c3ccccc32)cc1 (stereo not drawn)	0.1	-7.3	19.6*	3.7	-1.3	-0.7	-0.5	1.7	-6.0
Nn1cnnc1N/N=C/c1ccc(F)cc1	4.6	.	64.7*	-26.7	0.5	5.5	-0.6	2.1	-6.4
COc1cc2ccccc2cc1C(=O)Nc1ccccc1Cl	-3.5	.	5.7	-10.7	-5.8	-3.1	.	.	.
CCOC(=O)[C@]12CCCC=C1N(Cc1ccc(OC)cc1)C(=O)[C@@H]2CC(=O)NCc1cccc2ccccc12	-2.2	.	6.4	.	-3.7	-1.4	.	.	.
Nc1ccc(/C=C/C(=O)c2ccco2)cc1	-14.6	-6.2	-0.9	11.3	-1.2	-22.6	.	.	.
COC(=O)c1cc2c(c3c4cc(OC)ccc4n(S(=O)(=O)c4ccc(F)cc4)c13)C(=O)N(C)C2	-0.5	.	0.2	.	2.4	-1.1	.	.	.
COC(=O)[C@]12C[C@H](CC(=O)N3CCC(c4ccccc4)CC3)C(=O)N(Cc3ccc(Cl)cc3Cl)C1=C[C@H](COCc1ccccc1)O[C@@H]2C	1.0	.	0.4	.	2.5	5.2	.	.	.
O=C1NC2(CCCCCC2)C(=O)N1Cc1ccccc1Cl	5.6	.	27.9*	-13.7	1.8	1.8	-0.7	3.4	-6.7
Cc1ccc(CNC(=O)c2cccnc2Sc2cccc(Cl)c2)cc1	-5.2	-0.8	-3.1	-4.3	4.4	2.0	.	.	.

Screening data (PubChem BioAssay)
